The values below come from ChEMBL document CHEMBL1146601, “Antileishmanial ring-substituted ether phospholipids” (J Med Chem, 2003).

One assay has as its system Leishmania donovani. Briefly: In vitro anti-leishmanial activity against promastigote cultures of Leishmania donovani MON 703. It counts as functional, organism-based. The procedure, abridged: (§1)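 Promastigotes (L. donovani MHOM/IN/80/DD8/LEM 703; L. infantum MHOM/TN/80/IPT1/LEM 235) grown in RPMI 1640 with 10% FCS, L-glutamine and antibiotics at 26 °C. Seeded at 5 × 10^5 cells/mL with 3-fold medium dilutions of a 9.625 mM DMSO solution, 72 h at 26 °C. MTT added for 3 h; SDS/2-propanol stop; A550 (ref 620 nm). IC50 by Hills method.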

In the next assay the test system is Leishmania infantum. In words: In vitro anti-leishmanial activity against promastigote cultures of Leishmania infantum MON 235. It counts as functional, organism-based. The procedure, abridged:
as §1

pIC50: −log10 of the molar value.

As usually defined, the pIC50 is the IC50 on a negative log10 scale, so that one unit is a factor of ten. Low values mean a large IC50, high ones a small IC50. Take `C[N+](C)(C)CCOP(=O)([O-])OCCCCCCCCCCCC1C2CC3CC(C2)CC1C3` (centres undefined): the pIC50 is 5.54 with Leishmania donovani and 5.22 with Leishmania infantum.

As to `C[N+]1(CCOP(=O)([O-])OCCOc2ccc3ccccc3c2)CCCCC1`, the pIC50 with Leishmania donovani and in the assay with Leishmania infantum was less than 4.00 each time.

In the case of `C[N+]1(CCOP(=O)([O-])OCCOc2ccccc2)CCOCC1`, the pIC50 in the assay on Leishmania donovani and in the assay on Leishmania infantum was less than 4.00 each time.

Consider `C[N+]1(CCOP(=O)([O-])OCCCCCCOc2ccccc2)CCOCC1`, for which the pIC50 in the assay with Leishmania donovani and in the assay on Leishmania infantum was less than 4.00 each time.

Turning to `C[N+]1(CCOP(=O)([O-])Oc2ccc(C34CC5CC(CC(C5)C3)C4)cc2)CCOCC1`, the pIC50 with Leishmania donovani and with Leishmania infantum was less than 4.00 each time.

With `C[N+](C)(C)CCOP(=O)([O-])OCCCCCC1C2CC3CC(C2)CC1C3` (centres undefined), the negative logarithm of the IC50 (pIC50) in the assay with Leishmania donovani was 5.40; in the assay on Leishmania infantum, less than 4.00.

Regarding `C[N+](C)(C)CCOP(=O)([O-])OCCOc1ccc2ccccc2c1`, the pIC50 in the assay with Leishmania donovani and with Leishmania infantum was less than 4.00 throughout.

For `C[N+](C)(C)CCOP(=O)([O-])OCCCCCCOc1ccccc1`, the pIC50 in the assay on Leishmania donovani and in the assay with Leishmania infantum was less than 4.00 throughout.

Take `CCCCCCCCCCCCCCC1CCC(OCCOP(=O)([O-])OCC[N+](C)(C)C)CC1` (centres undefined): the negative-log IC50 (pIC50) with Leishmania donovani and in the assay on Leishmania infantum was 4.63 each time.

Turning to `C[N+](C)(C)CCOP(=O)([O-])OCCOc1ccccc1`, the pIC50 in the assay on Leishmania donovani and with Leishmania infantum was less than 4.00 throughout.

Turning to `C[N+](C)(C)CCOP(=O)([O-])OCC12CC3CC(CC(C3)C1)C2`, the pIC50 in the assay on Leishmania donovani and in the assay on Leishmania infantum was less than 4.00 each time.

As for `CCCCCCCCCCCCCCCCOP(=O)([O-])OCC[N+](C)(C)C` [MILTEFOSINE], the results for the negative logarithm of the IC50 (pIC50) in the assay on Leishmania donovani and in the assay with Leishmania infantum were 4.63 and 4.65, respectively.
